The source made the active and inactive calls. No cut-off for these calls is given here.
Columns and labels:
[1] = Chemical stability of the compound in acidic medium assessed as unchanged compound after 3 hrs at pH 1 by RP-HPLC analysis; format: physicochemical; conditions: read-out: Stability
How it was run: (§1)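 A 0.5 mM DMSO solution (2 mL) was diluted to 10 mL with 0.1 M HCl (pH 1.0) or 50 mM phosphate buffer (pH 7.4). Held at 37 ± 0.5 °C and sampled over time by RP-HPLC on C18 with acetonitrile/water 0.1% TFA gradient. Percent unchanged reported at 3 h. Triplicate.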

[2] = Half life in human serum at 200 uM by RP-HPLC analysis; format: ADME
How it was run: (§2)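 DMSO stock (10 mM) added to prewarmed human serum (male AB plasma) to a final 200 μM. Incubated at 37 ± 0.5 °C; aliquots deproteinized with acetonitrile containing 0.1% TFA. Parent, aspirin and metabolites quantified by RP-HPLC, calibration 1–200 μM. Pseudo-first-order half-life; peak aspirin expressed as % of initial carbonate. At least triplicate.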

[3] = Chemical stability of the compound in phosphate buffer assessed as unchanged compound after 3 hrs at pH 7.4 by RP-HPLC analysis; format: physicochemical; conditions: read-out: Stability; how it was run: as §1
Homo sapiens = species: Homo sapiens; test: Chemical stability of compound in human serum assessed as maximal amount of aspirin released; format: ADME; how it was run: as §2
[4] = Antiaggregatory activity in plasma rich human platelets assessed as inhibition of collagen-induced platelet aggregation preincubated for 10 mins before collagen challenge measured 10 mins after stimulus addition; format: functional
How it was run: (§3)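 Human PRP from citrated venous blood of drug-free healthy volunteers, centrifuged 210g for 20 min. Compound (vehicle 0.5% DMSO) preincubated 10 min, then collagen at submaximal 0.8–1.5 μg/mL. Light-transmission aggregometry with stirring at 1000 rpm, 37 °C, recorded 10 min. Reported as % inhibition versus control (at 300 μM) or IC50 by nonlinear regression. At least five experiments.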

Platelet = test: Antiaggregatory activity in plasma rich human platelets assessed as inhibition of collagen-induced platelet aggregation at 300 uM preincubated for 10 mins before collagen challenge measured 10 mins after stimulus addition; format: functional; how it was run: as §3
Aorta [5] = test: Vasodilatory activity at endothelium denuded Wistar rat thoracic aorta assessed as relaxation of phenylephrine-induced contraction; format: functional, tissue-based
How it was run: (§4)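 Male Wistar rat (180–200 g) thoracic aorta strips at 37 °C, 95% O2/5% CO2, pH 7.4, equilibrated 1.5 h, then precontracted with 1 μM L-phenylephrine. Cumulative vasodilator concentrations added at plateau; isometric recording. EC50 ± SEM from at least five experiments. ODQ runs: 1 μM inhibitor added before contraction, preincubated ≥30 min before vasodilator.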

Aorta [6] = test: Vasodilatory activity at endothelium denuded Wistar rat thoracic aorta assessed as relaxation of phenylephrine-induced contraction preincubated for 30 mins before phenylephrine challenge in presence of 1 uM soluble guanylate cyclase inhibitor H-[1,2,4]Oxadiazolo[4,3-a]quinoxalin-1-one; format: functional, tissue-based; how it was run: as §4
Aorta [7] = test: Vasodilatory activity at endothelium denuded Wistar rat thoracic aorta assessed as relaxation of KCl-induced contraction preincubated for 30 mins before KCl challenge in presence of 10 uM ATP-modulated K+ channel inhibitor glibenclamide; format: functional, tissue-based
How it was run: (§5)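 Endothelium-denuded thoracic aorta strips from male Wistar rats (180–200 g) at 37 °C, gassed 95% O2/5% CO2, pH 7.4. Equilibrated 1.5 h, contracted with 25 mM KCl, then cumulative compound concentrations added at plateau; isometric tension recorded. EC50 ± SEM; at least five experiments. For glibenclamide runs, 10 μM added before contraction, ≥30 min before vasodilator.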

Aorta [8] = test: Vasodilatory activity at endothelium denuded Wistar rat thoracic aorta assessed as relaxation of KCL-induced contraction preincubated for 30 mins before KCL challenge; format: functional, tissue-based; how it was run: as §5

SMILES	remaining at 3 h [1] [%]	half-life at 200 µM [2] [min]	remaining at 3 h [3] [%]	Activity (Homo sapiens) [%]	IC50 [4] [µM]	Activity (Platelet)	EC50 (Aorta [5]) [µM]	EC50 (Aorta [6]) [µM]	EC50 (Aorta [7]) [µM]	EC50 (Aorta [8]) [µM]
CC(=O)Oc1ccccc1C(=O)OCOC(=O)OCC(CO[N+](=O)[O-])O[N+](=O)[O-] (configuration not stated)	98	< 1	85	25	93	–	–	–	–	–
O=[N+]([O-])OCCCO [ABRUCOMSTAT]	–	–	–	–	–	inactive	4	> 100	–	–
CC(=O)Oc1ccccc1C(=O)OCOC(=O)Oc1ccc(CCCO[N+](=O)[O-])cc1	98	1.6	98	40	68	–	–	–	–	–
CC(=O)Oc1ccccc1C(=O)O [ASPIRIN]	90	63	90	–	54	–	–	–	–	–
CC(=O)Oc1ccccc1C(=O)OCOC(=O)OCCOc1ccc(-c2cc(=S)ss2)cc1	98	3	96	42	16	–	–	–	–	–
CC(=O)Oc1ccccc1C(=O)OCOC(=O)OCCCO[N+](=O)[O-]	98	< 1	98	9	194	–	–	–	–	–
CC(=O)Oc1ccccc1C(=O)OCOC(=O)Oc1ccc(-c2cc(=S)ss2)cc1	96	2.1	80	36	150	–	–	–	–	–
O=[N+]([O-])OCC(Cc1ccc(O)cc1)O[N+](=O)[O-] (configuration not stated)	–	–	–	–	–	inactive	0.13	> 100	–	–
Oc1ccc(-c2cc(=S)ss2)cc1	–	–	–	–	–	inactive	–	–	17	5.9
CC(=O)Oc1ccccc1C(=O)OCOC(=O)Oc1ccc(CC(CO[N+](=O)[O-])O[N+](=O)[O-])cc1 (configuration not stated)	98	2.2	95	34	103	–	–	–	–	–
OCCOc1ccc(-c2cc(=S)ss2)cc1	–	–	–	–	–	–	–	–	16	8
O=[N+]([O-])OCCCc1ccc(O)cc1	–	–	–	–	–	–	1	> 100	–	–
